# This sample holds only a part of the variants without activity.
# B1: tRNA (parent)
# chain: GUUCCGUUGGCGUAAUGGUAACGCGUCUCCCUCCUAAGGAGAAGACUGCGGGUUCGAGUCCCGUACGGAACG
# Variants of: B1
# Experiment: yeast fitness relative to wild type (ratio to wild type); higher = fitter; tRNA-Arg(CCU), competitive growth, 37 C, YPD
# How it was run: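 For this measurement, the tRNA-Arg(CCU) gene was varied by chemical synthesis at a 3% per-site mutation rate across 69 sites, and each variant was placed at the native genomic locus in Saccharomyces cerevisiae. The pooled strains went through a 24-hour competition in YPD at 37°C in six parallel replicates, with amplicons from start and end populations read by 100-nucleotide paired-end sequencing. Darwinian fitness relative to wild type followed from the change in each genotype's frequency. Genotypes needed ≥ 100 starting reads, and estimates < 0.5 were set to 0.5.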
row,Variant,yeast fitness
1,A45G C49U,0.941
2,U28C C33G G38A A57G,≤ 0.5
3,A15U A20C U32G,≤ 0.5
4,G23U A45G,0.579
5,U2A C11G A21G,0.567
6,C4U C27G A45C C55U,0.559
7,U8C G18A C24A A37G A57G A69G,≤ 0.5
8,G9C C22A G48C G63C,≤ 0.5
9,U3A A45C,0.88
10,U28C G52A A69U,0.592
11,A37G G51A,0.704
12,G6C C27U G51U G67A,≤ 0.5
13,A14U C24G C31A A40G G44C C55U,≤ 0.5
14,U7A C29G C46G G58A,≤ 0.5
15,C24G C29U G38C,0.62
16,C30U C46A G50A,0.632
17,U2A C5G A14U U19A G23C C29A C66A,≤ 0.5
18,C4U C61G C62G,≤ 0.5
19,A42U A57C C61U G67C,≤ 0.5
20,G39C G44C A65C,≤ 0.5
21,C5U G25A G51C G56C A69U,≤ 0.5
22,G41C C55A C66U A69C,≤ 0.5
23,G12A A15G,0.843
24,C22A C49G,0.646

row,Variant,yeast fitness
1,G6C G50A G67A,0.606
2,U8G A20C A43U G67A,≤ 0.5
3,G12A U13A A14G G38C,≤ 0.5
4,C34G C49A G50A,≤ 0.5
5,C27U C30G U32C A70U,0.585
6,C33U G38A C46U U64C,0.536
7,U2A G9A C33U G38C A40U A42C,≤ 0.5
8,C11G U53C,0.584
9,G56A C62G U64G,≤ 0.5
10,C5U U32C C55U,0.564
11,C11U A21U C30G A42G,0.755
12,C5G A37C G38A,0.562
13,C5U G23A C62G,0.538
14,C5U C24U A42C A57U,0.534
15,G51C C62U A70U,≤ 0.5
16,G12A C31U A70G,0.803
17,A21G A45C,0.89
18,A21C C34G C46A,≤ 0.5
19,G12A A20G U26C C31G C33U A42U,≤ 0.5
20,C5G A14U A43G G67C,0.56
21,A20C A21G C46U C60G,≤ 0.5
22,G6C U54C,0.898
23,A42G G68U,0.834
24,U13A C27U G44C,0.637

row,Variant,yeast fitness
1,C60A G63A,0.584
2,A36G A43C U64C,0.687
3,G9A U32C C33G A37G G52A C55U G63A A65U,≤ 0.5
4,U7A A45U,0.672
5,U3C G38A C61U,0.564
6,C29A U47A G68C,≤ 0.5
7,A14G C33U U47A G51C C62U,0.514
8,U7A U47C A69C,0.601
9,C5G A40G A57G,≤ 0.5
10,G6A C49U A65C,0.701
11,G23C G52A,≤ 0.5
12,C30G U54G,≤ 0.5
13,G56C U59A A65G,0.571
14,C5A C49U A65U G67C,≤ 0.5
15,C4G G18C,0.599
16,A15U U28A C33G,0.561
17,U19C G38C G58C U64A,≤ 0.5
18,C4G C27U C31U,0.652
19,U8G A20U G44C A57G,≤ 0.5
20,U13C A14G C24G,≤ 0.5
21,U2A C5G C24U C30G,≤ 0.5
22,G6C C22A U28A G51U U53G,≤ 0.5
23,C11U C24U C34U C61U,≤ 0.5
24,C31A C49U C61U,0.663

row,Variant,yeast fitness
1,C4G C62A,0.67
2,U2G C34U A57C,≤ 0.5
3,G9A C11A A57G,≤ 0.5
4,A15G A20G C27A A40G A45C,0.503
5,U13G G48A C62G A69U,0.599
6,A36G G68C A69U,0.547
7,C60A C61G A65U,≤ 0.5
8,A14G U35A A42U C46G G56A,0.524
9,C5A C22G C27G A36U A40C,≤ 0.5
10,C30U C55U,0.687
11,U8A C11U G25A C33A A40U C61A C62U,≤ 0.5
12,C29U C31A A69U,0.627
13,U2G G9C A14C A36U C46A C62G,≤ 0.5
14,G10A C24A G52U,≤ 0.5
15,G12A A14U C66A,≤ 0.5
16,U16G U32G C46U,≤ 0.5
17,G50C C66U,0.596
18,U7A G9C G17C G50A,≤ 0.5
19,G9A C30A G38A A42C C61U,≤ 0.5
20,U2G U19A C66U,0.606
21,G18A A57U,0.588
22,C34A A37U A69C,≤ 0.5
23,A20G C30U C55U,≤ 0.5
24,G6A G44A C60G U64C,≤ 0.5

row,Variant,yeast fitness
1,A42G U47A C55U A57C,0.631
2,C22A C30U C34G A70U,≤ 0.5
3,U26C A37G,0.634
4,U8A C33A A40C,≤ 0.5
5,C4G A20C C30A C31G C34A A37G C49A A57C G63A,≤ 0.5
6,A20G G23A C24G,≤ 0.5
7,G6C U16G C27U C60G,0.582
8,C24U C27U A43C U47C,0.618
9,C46U C60G A65U,0.557
10,A42U A65C G67U,≤ 0.5
11,C34G A37U C49G A57G A65G C66U,≤ 0.5
12,C29G C33G G52C,0.579
13,G23C U54G,≤ 0.5
14,C27U G67A,1.02
15,U7A C55U A65G,≤ 0.5
16,C5G C30G G52C,0.519
17,A21C C22G G38C A57C A65U,≤ 0.5
18,A15C C24U U28A C29G G52A,0.501
19,U19C C27U C29G C34A A42C A69C,≤ 0.5
20,G10C C27G A42C C49A G67A,≤ 0.5
21,A15G C33G G44A C46G C66U,≤ 0.5
22,C24U C29G,0.674
23,C33U C34G A45C C60A,≤ 0.5
24,U19C C29G C33G G41C C66U,≤ 0.5

row,Variant,yeast fitness
1,C4G A15G G23A C34G G67U,≤ 0.5
2,A21U U35A,0.584
3,G25C C46U,1.06
4,G38C G52C,0.502
5,C24U A37G A43G A70U,≤ 0.5
6,U8G G17A A20C C22G C29G C34G,0.549
7,G18A G68U,0.711
8,C22G C34G A40C A69U,0.769
9,A15G C22U G68C,≤ 0.5
10,C46G G68C,0.795
11,U19G A45C A70U,0.557
12,C4G C5G C30U C31U A37G G50C A57U,≤ 0.5
13,A42C A43G G63A,0.599
14,C11G U16A C30A A69C,≤ 0.5
15,G52C C55A,≤ 0.5
16,C11A A21U G41A G58A A65G,≤ 0.5
17,C11U A15C C29U A37G G63A,≤ 0.5
18,C30U G44C G51A C61U,≤ 0.5
19,A43G G50A G51A C62U,≤ 0.5
20,C5A G17C G44A C61U,≤ 0.5
21,U26A A57U,0.802
22,U8C C27U A36C G39C G48C G63U A70U,≤ 0.5
23,C11U A45U A57C G58A,0.61
24,A15C C24U A42C,0.62

row,Variant,yeast fitness
1,G12A A42G A45G U54A C62A,≤ 0.5
2,U19G G44A G48A G50C,≤ 0.5
3,G12A C27U C30G A42G C55U A57C,≤ 0.5
4,A21G C22U U32C C33A A37G A57C,≤ 0.5
5,A37C G38C C55U,≤ 0.5
6,C5A A14C A15G G58C C60U C66G,≤ 0.5
7,C24G G44A C55U,≤ 0.5
8,C34G A40G U53A G68C,≤ 0.5
9,G38A A40U G58C,0.853
10,U7C C61U U64A A69G,0.535
11,C4G U8G G18C C49U G58A G67A,≤ 0.5
12,U2A C11G U47A,≤ 0.5
13,C24G C62G,0.541
14,U2G G9C A20G A42C C46G C49U G68A A70U,≤ 0.5
15,U19C A36C G39A C62G,≤ 0.5
16,C5A C24G G56A C62A,≤ 0.5
17,U3C G12A U28C A37C A45U G48C,≤ 0.5
18,C5U A14U U19C G48A C66U,≤ 0.5
19,U7G C27G U32C A36G G63A,≤ 0.5
20,G12A G44A,0.935
21,C27G A45U G67A,≤ 0.5
22,A14C C27G C61U A70G,0.538
23,C4A A21C,0.775
